According to ChEMBL document CHEMBL3108696, “Structure-activity relationships of chromone derivatives toward the mechanism of interaction with and inhibition of breast cancer resistance protein ABCG2” (J Med Chem, 2013):
pEC50, pIC50: −log10 of the molar value.

How the values were obtained:
[1] = target: T1, Broad substrate specificity ATP-binding cassette transporter ABCG2 (Homo sapiens, UniProt Q9UNQ0); assay: Binding affinity to ABCG2 (unknown origin) expressed in HEK293 cells assessed as modulation of 5D3 binding at 5 uM after 45 mins by flow cytometric analysis relative to Ko143; type: cell-based; details: hek293, 0.75 h
T1 sequence (Q9UNQ0 whole entry): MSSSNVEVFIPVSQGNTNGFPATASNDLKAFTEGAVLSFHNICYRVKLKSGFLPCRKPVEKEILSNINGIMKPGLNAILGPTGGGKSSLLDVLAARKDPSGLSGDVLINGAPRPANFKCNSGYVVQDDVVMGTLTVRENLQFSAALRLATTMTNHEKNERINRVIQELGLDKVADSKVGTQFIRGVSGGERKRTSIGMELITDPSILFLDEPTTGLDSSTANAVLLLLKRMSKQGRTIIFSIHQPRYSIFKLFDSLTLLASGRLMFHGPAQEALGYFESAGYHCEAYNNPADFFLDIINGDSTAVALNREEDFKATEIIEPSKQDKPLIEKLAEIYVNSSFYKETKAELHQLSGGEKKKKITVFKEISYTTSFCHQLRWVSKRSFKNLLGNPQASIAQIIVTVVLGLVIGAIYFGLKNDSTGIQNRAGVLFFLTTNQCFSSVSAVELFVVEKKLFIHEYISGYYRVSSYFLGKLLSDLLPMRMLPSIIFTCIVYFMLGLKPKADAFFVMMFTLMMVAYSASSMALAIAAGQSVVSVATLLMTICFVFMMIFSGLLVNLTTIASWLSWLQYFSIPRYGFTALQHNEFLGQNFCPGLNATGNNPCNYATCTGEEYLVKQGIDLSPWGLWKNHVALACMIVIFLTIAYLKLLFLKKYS
Summary of the method: (§1)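 5D3 shift assay on ABCG2-transfected HEK293 cells (0.5 × 10^6 cells/tube) in PBS with 0.5% BSA. Compound at 2 or 5 μM plus 5D3 anti-ABCG2 antibody or isotype control (1 μg/mL), 45 min at 37 °C. Anti-mouse Alexa Fluor 488 secondary (3 μg/mL), 30 min at 37 °C. Binding read by flow cytometry, expressed relative to 2 μM Ko143 (100%). Mean ± SD of ≥3 independent experiments.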

[2] = target: T1, Broad substrate specificity ATP-binding cassette transporter ABCG2; assay: Binding affinity to ABCG2 (unknown origin) expressed in HEK293 cells assessed as modulation of 5D3 binding at 2 uM after 45 mins by flow cytometric analysis relative to Ko143; type: cell-based; details: hek293, 0.75 h; summary of the method: as §1
[3] = target: T1, Broad substrate specificity ATP-binding cassette transporter ABCG2; assay: Inhibition of human ABCG2 expressed in Sf9 insect cell membranes assessed as inhibition of quercetin-stimulated ATPase activity after 30 mins by colorimetric analysis in presence of sodium orthovanadate; details: for inhibition (INH): human, sf9, 0.5 h
Summary of the method: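 Quercetin (2 μM)-stimulated vanadate-sensitive ATPase assay on cholesterol-loaded ABCG2 Sf9 membranes (10 μg/sample) in Tris/NaCl buffer, pH 8.0. Compound at 0.01, 0.03, 0.5 and 2 μM. ATP-Mg 3.9 mM, 30 min at 37 °C. Released phosphate read colorimetrically at 880 nm. IC50 estimated as 50% inhibition of initial activity; three independent experiments.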

[4] = target: T1, Broad substrate specificity ATP-binding cassette transporter ABCG2; assay: Inhibition of human ABCG2 ATPase activity expressed in Sf9 insect cell membranes at 2 uM after 30 mins by colorimetric analysis relative to basal control in presence of sodium orthovanadate; details: sf9, 0.5 h
Summary of the method: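 Basal vanadate-sensitive ATPase assay on cholesterol-loaded membranes from human ABCG2-expressing Sf9 cells (0.5 mg/mL; 10 μg/sample). Buffer: 50 mM Tris-HCl, 50 mM NaCl, pH 8.0, with azide, ouabain, DTT and EGTA, ± 0.33 mM orthovanadate. Compound at 2 μM, or substrates nilotinib 0.1 μM, quercetin 2 μM, prazosin 20 μM. ATP-Mg 3.9 mM, 30 min at 37 °C. Phosphate read by molybdate/ascorbate at 880 nm.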

ABCG2 [5] = target: T2, ABCG2 (Homo sapiens, UniProt Q9UNQ0); assay: Inhibition of ABCG2 (unknown origin)-mediated pheophorbide A efflux expressed in HEK293 cells at 1 to 5 uM after 30 mins by flow cytometric analysis relative to control; type: cell-based; details: HEK293 cells expressing ABCG2, probe pheophorbide A, read-out: Imax
T2 sequence (Q9UNQ0 whole entry): T1 sequence (Q9UNQ0 whole entry)
Summary of the method: (§2)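 Cells seeded at 1.5 × 10^5 cells/well and grown 48 h were exposed to BODIPY-prazosin (0.2 μM) or pheophorbide A (2 μM) for 30 min at 37 °C with or without compound. After washing and trypsinization, intracellular fluorescence was read by flow cytometry (FL4, ≥10 000 events). Percent inhibition = (C−M)/(Cev−M)×100, where Cev is from ABCG2-negative control cells.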

[6] = target: T1, Broad substrate specificity ATP-binding cassette transporter ABCG2; assay: Inhibition of ABCG2 (unknown origin)-mediated BODIPY-prazosin efflux expressed in HEK293 cells at 1 to 5 uM after 30 mins by flow cytometric analysis; type: cell-based; details: hek293, 0.5 h; summary of the method: as §2
[7] = target: Multidrug resistance-associated protein 1 (Homo sapiens, UniProt P33527); assay: Inhibition of ABCC1 (unknown origin)-mediated calcein-AM efflux expressed in HEK293 cells at 5 uM after 30 mins by flow cytometric analysis; type: cell-based; details: hek293, 0.5 h
[8] = target: ATP-dependent translocase ABCB1 (Homo sapiens, UniProt P08183); assay: Inhibition of ABCB1 (unknown origin)-mediated rhodamine 123 efflux expressed in mouse NIH/3T3 cells at 5 uM after 30 mins by flow cytometric analysis; type: cell-based; details: nih/3t3, 0.5 h
ABCG2 [9] = target: T2, ABCG2; assay: Inhibition of ABCG2 (unknown origin)-mediated mitoxantrone efflux expressed in HEK293 cells at 5 to 10 uM after 30 mins by flow cytometric analysis relative to control; type: cell-based; details: HEK293 cells expressing ABCG2, probe mitoxantrone, read-out: Imax
[10] = target: T1, Broad substrate specificity ATP-binding cassette transporter ABCG2; assay: Inhibition of ABCG2 (unknown origin)-mediated mitoxantrone efflux expressed in HEK293 cells after 30 mins by flow cytometric analysis; type: cell-based
[11] = target: T1, Broad substrate specificity ATP-binding cassette transporter ABCG2; assay: Inhibition of ABCG2-mediated mitoxantrone efflux in mitoxantrone-selected human H460 cells after 30 mins by flow cytometric analysis; type: cell-based
ABCG2 [12] = target: T2, ABCG2; assay: Inhibition of ABCG2-mediated mitoxantrone efflux in mitoxantrone-selected human H460 cells at 5 to 10 uM after 30 mins by flow cytometric analysis relative to control; type: cell-based; details: probe mitoxantrone, read-out: Imax
[13] = target: T1, Broad substrate specificity ATP-binding cassette transporter ABCG2; assay: Stimulation of human ABCG2 ATPase activity expressed in Sf9 insect cell membranes at 2 uM after 30 mins by colorimetric analysis relative to basal control in presence of sodium orthovanadate; details: sf9, 0.5 h

Sequence of Multidrug resistance-associated protein 1 (P33527 whole entry): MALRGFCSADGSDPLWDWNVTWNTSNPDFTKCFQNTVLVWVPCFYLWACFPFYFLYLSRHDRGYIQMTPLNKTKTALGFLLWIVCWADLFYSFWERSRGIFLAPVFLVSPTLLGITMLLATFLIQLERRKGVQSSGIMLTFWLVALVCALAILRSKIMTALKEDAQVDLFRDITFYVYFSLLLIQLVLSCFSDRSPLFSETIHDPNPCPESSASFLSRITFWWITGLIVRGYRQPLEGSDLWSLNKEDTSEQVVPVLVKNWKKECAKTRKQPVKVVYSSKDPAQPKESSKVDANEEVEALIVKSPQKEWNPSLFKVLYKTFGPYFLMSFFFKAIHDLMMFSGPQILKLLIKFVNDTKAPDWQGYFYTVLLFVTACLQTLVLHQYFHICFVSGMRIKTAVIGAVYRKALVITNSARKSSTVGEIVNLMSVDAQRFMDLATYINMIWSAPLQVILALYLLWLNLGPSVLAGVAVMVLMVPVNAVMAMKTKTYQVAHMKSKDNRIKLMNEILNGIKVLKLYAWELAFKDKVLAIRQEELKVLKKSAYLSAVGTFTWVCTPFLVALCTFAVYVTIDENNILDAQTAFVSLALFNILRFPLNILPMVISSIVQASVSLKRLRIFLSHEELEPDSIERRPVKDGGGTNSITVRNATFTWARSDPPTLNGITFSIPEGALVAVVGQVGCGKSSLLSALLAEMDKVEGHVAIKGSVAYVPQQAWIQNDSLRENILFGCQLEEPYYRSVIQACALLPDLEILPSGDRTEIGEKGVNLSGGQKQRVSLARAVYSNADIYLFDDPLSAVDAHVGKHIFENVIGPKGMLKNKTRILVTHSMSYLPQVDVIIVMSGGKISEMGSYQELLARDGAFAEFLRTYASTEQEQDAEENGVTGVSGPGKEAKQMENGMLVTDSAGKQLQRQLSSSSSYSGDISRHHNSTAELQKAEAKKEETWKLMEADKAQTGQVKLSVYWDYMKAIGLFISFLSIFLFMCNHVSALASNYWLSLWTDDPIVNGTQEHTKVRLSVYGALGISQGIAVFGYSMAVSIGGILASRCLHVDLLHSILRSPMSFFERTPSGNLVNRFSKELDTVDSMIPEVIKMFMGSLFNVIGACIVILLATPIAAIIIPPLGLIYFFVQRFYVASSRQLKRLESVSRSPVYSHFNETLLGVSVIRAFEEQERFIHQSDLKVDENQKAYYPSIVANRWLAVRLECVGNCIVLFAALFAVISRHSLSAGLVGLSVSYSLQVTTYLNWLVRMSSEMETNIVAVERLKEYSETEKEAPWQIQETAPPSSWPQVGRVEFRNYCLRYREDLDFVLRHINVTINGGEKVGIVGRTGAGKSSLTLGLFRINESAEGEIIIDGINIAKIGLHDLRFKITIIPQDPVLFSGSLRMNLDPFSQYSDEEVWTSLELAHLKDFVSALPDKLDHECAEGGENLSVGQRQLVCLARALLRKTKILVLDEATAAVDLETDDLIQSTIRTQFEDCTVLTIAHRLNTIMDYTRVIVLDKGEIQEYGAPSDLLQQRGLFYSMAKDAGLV
Sequence of ATP-dependent translocase ABCB1 (P08183 whole entry): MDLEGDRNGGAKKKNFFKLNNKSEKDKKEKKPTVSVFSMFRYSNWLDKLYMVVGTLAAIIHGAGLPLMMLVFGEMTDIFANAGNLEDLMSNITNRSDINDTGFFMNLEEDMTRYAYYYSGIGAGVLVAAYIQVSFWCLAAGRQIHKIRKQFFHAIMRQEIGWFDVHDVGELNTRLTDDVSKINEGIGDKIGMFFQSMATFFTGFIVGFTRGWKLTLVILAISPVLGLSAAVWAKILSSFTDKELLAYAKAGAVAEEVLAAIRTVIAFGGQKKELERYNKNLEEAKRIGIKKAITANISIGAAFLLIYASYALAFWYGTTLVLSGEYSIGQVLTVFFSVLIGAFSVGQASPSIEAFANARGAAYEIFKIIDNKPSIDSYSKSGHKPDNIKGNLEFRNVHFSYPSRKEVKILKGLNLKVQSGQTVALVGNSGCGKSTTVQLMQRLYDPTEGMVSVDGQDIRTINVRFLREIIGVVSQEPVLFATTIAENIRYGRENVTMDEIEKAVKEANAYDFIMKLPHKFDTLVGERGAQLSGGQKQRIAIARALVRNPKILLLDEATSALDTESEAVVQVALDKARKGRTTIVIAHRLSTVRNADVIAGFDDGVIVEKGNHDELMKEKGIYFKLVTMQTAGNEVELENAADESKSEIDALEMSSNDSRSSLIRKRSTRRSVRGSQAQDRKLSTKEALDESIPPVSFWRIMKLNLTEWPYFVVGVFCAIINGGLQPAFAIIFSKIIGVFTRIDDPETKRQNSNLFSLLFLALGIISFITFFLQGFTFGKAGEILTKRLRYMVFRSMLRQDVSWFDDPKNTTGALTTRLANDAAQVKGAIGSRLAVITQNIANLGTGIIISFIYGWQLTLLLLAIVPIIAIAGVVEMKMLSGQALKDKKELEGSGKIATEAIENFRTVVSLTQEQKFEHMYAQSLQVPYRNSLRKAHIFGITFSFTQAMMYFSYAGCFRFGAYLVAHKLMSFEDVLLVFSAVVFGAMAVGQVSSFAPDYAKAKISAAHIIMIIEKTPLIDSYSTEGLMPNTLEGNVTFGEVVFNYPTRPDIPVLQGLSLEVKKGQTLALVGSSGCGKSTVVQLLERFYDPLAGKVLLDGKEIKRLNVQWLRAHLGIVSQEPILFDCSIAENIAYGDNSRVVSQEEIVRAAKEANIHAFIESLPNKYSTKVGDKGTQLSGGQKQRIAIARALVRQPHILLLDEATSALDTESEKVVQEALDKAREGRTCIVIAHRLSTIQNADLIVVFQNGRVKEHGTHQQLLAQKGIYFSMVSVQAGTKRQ

Activity [1] | Activity [2] | pIC50 [3] | inhibition (INH) [3] | inhibition (INH) [4] | Emax at 0.5 h (ABCG2 [5]) | inhibition (INH) [6] | inhibition (INH) [7] | inhibition (INH) [8] | Structure (SMILES) | Emax at 0.5 h (ABCG2 [9]) | pEC50 [10] | pEC50 [11] | Emax at 0.5 h (ABCG2 [12]) | fold change (FC) [13]
103.5% | 100.5% | 6.42 | Dose-dependent effect | Active | 80% | Active | Not Active | Not Active | COc1ccc2[nH]cc(CCNC(=O)c3cc(=O)c4c(OCc5ccc(Br)cc5)cccc4o3)c2c1 | 98% | 6.89 | 7.30 | 107% | 
97.4% | 82.8% | < 5.70 | Dose-dependent effect | Active | 80% | Active | Not Active | Not Active | COc1ccc2[nH]cc(CCN(C)C(=O)c3cc(=O)c4c(OCc5ccc(Br)cc5)cccc4o3)c2c1 | 101% | 6.02 | 6.28 | 96% | 
99.9% | 93.3% | 6.28 | Dose-dependent effect | Not Active | 80% | Active | Not Active | Not Active | COc1ccc2[nH]cc(CCNC(=O)c3cc(=O)c4cc(OCc5ccc(Br)cc5)ccc4o3)c2c1 | 108% | 6.54 | 7.00 | 109% | 
79.4% | 47.6% | < 5.70 | Dose-dependent effect | Not Active |  |  |  |  | CN(CCc1c[nH]c2ccccc12)C(=O)c1cc(=O)c2cc(OCc3ccc(Br)cc3)ccc2o1 | 54% | 5.59 | 5.78 | 50% | 
72.1% | 40.9% | < 5.70 | Dose-dependent effect | Not Active |  |  |  |  | CN(CCc1cn(C)c2ccccc12)C(=O)c1cc(=O)c2cc(OCc3ccc(Br)cc3)ccc2o1 | 50% | 5.69 | 5.67 | 61% | 
90.1% | 64.6% | 8.00 | Dose-dependent effect |  |  |  |  |  | COc1ccc2[nH]cc(CCNC(=O)c3cc(=O)c4ccc(OCc5ccc(Br)cc5)cc4o3)c2c1 | 80% | 5.90 | 5.81 | 93% | 2.1
105.2% | 93.1% | 6.60 | Dose-dependent effect | Active |  |  |  |  | O=C(NCc1cn(CCc2c[nH]c3ccccc23)nn1)c1cc(=O)c2c(OCc3ccc(Br)cc3)cccc2o1 | 87% | 6.31 | 6.34 | 86% | 
95.4% | 57.4% | < 5.70 | Dose-dependent effect | Active |  |  |  |  | CN(CCc1c[nH]c2ccccc12)Cc1cc(=O)c2c(OCc3ccc(Br)cc3)cccc2o1.Cl | 46% | 5.75 | 5.95 | 104% | 

The remaining lines, values behind:

Structure (SMILES) | Activity [1] | Activity [2] | pIC50 [3] | inhibition (INH) [3] | inhibition (INH) [4] | Emax at 0.5 h (ABCG2 [5]) | inhibition (INH) [6] | inhibition (INH) [7] | inhibition (INH) [8] | Emax at 0.5 h (ABCG2 [9]) | pEC50 [10] | pEC50 [11] | Emax at 0.5 h (ABCG2 [12]) | fold change (FC) [13]
CN(CCc1cn(C)c2ccccc12)C(=O)c1cc(=O)c2c(OCc3ccc(Br)cc3)cccc2o1 | 98.9% | 76.4% | < 5.70 | Dose-dependent effect | Active | 80% | Active | Not Active | Not Active | 88% | 6.00 | 6.30 | 84% | 
CN(CCc1c[nH]c2ccccc12)C(=O)c1cc(=O)c2c(OCc3ccc(Br)cc3)cccc2o1 | 95.9% | 74.6% | < 5.70 | Dose-dependent effect | Active | 80% | Active | Not Active | Not Active | 105% | 5.95 | 6.24 | 89% | 
O=C(NCc1cn(Cc2ccccc2)nn1)c1cc(=O)c2c(OCc3ccc(Br)cc3)cccc2o1 | 95.4% | 74.3% | 6.37 | Dose-dependent effect | Not Active |  |  |  |  | 78% | 5.82 | 6.30 | 76% | 
O=C(NCc1cn(Cc2ccc(Br)cc2)nn1)c1cc(=O)c2c(OCc3ccc(Br)cc3)cccc2o1 | 91.8% | 78.7% | 6.03 | Dose-dependent effect | Not Active |  |  |  |  | 95% | 6.24 | 6.15 | 76% | 
COc1ccc2[nH]cc(CCN(C)Cc3cc(=O)c4c(OCc5ccc(Br)cc5)cccc4o3)c2c1 | 102.5% | 82.3% | 6.09 | Dose-dependent effect | Active |  |  |  |  | 75% | 5.95 | 6.22 | 106% | 
O=c1c(O)c(-c2ccc(O)c(O)c2)oc2cc(O)cc(O)c12 [QUERCETIN] |  |  |  |  |  |  |  |  |  |  |  |  |  | 4.1
